# Assay outcomes as filed in PubChem.
# A selection: hits, their analogues and other compounds. The true share with any hit is near 4.4%.
# T cruzi repl = T. cruzi replication inhibition | T. cruzi beta-gal in NIH3T3, luminescence, 90 h | inhibition, % (no concentration beside the values) | hit rate 1.4% among 300,000 | AID 1885;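 active means mean inhibition across valid replicates above about 55%, limit read from the data; inconclusive means mean below that limit but half or more replicates reach it; inactive means mean below it, under half of replicates reach it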;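 further: signal also drops with host cell toxicity which is not excluded here; higher percent means less beta-gal luminescence so fewer parasites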
#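 System: Mouse NIH/3T3 fibroblasts infected with β-gal-expressing T. cruzi Tulahuen C4 | Quantity: NIH/3T3 cells, 5,000 per well | Reagent: 5000 reporter trypomastigotes per well | Dosing: Compound pinned at 50 nL/well, DMSO | Schedule: 3 h host attachment, then at least 90 h co-culture | Detection: GalScreen luminescence, 60 min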
# HSF1 inhib = HSF1 inhibition. hit rate 0.77% among 300,000. NIH3T3-HGL HSE-luciferase, MG132-induced, luminescence 8 h; active compounds read low. activity change, negative = inhibition, % at 7.5 µM (by protocol). AID 2098;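 active means more than half of replicate wells show activity change below -50%, luminescence cut by over half; inconclusive means some wells, but at most half, below -50%; inactive means no replicate well below -50%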;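 further: luciferase reports HSF-1 transcriptional activity via heat shock element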
# HSF1 activator = increases HSF-1 driven luciferase reporter signal | NIH3T3-HGL HSF-1 luciferase reporter, MG132, 8 h; 100% = twice DMSO control signal | activation, % at 9 µM | hit rate 1.7% among 300,000;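 active means mean replicate activation of at least 50% with a set share of replicates each reaching 50%; inconclusive means only one of those two conditions met; inactive means mean below 50% and too few replicates reaching it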
# Calb FLC = C. albicans growth modulation with fluconazole; C. albicans CaCi-2 + fluconazole, Alamar Blue growth, 48 h; growth inhibition, % (no concentration beside the values); hit rate 0.57% among 300,000; AID 1979;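 active means growth inhibition above about 58% in most replicates, limit read from the data, passing the limit was not always enough; inconclusive means exactly half the replicates above a set limit; inactive means most replicates below a set limit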;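 further: all wells also contain fluconazole at 8 µg/ml as a sub-toxic cotreatment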
# HIF activator = HIF pathway transcriptional activation; U2OS HRE-luciferase reporter, luminescence; normalized: DMSO 0%, desferrioxamine 100%; activation, % at 7.5 µM (by protocol); hit rate 0.32% among 300,000;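 active means mean activation of at least 10% of the iron chelator positive control signal, with at least half of replicates also reaching 10%; inconclusive means mean and replicate majority disagree about reaching 10%; inactive means mean and most replicates under 10%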
# A number is an active result; i = inactive; ? = inconclusive; nt = no result shown.
SMILES,T cruzi repl,HSF1 inhib,HSF1 activator,Calb FLC,HIF activator
Clc1ccc(Nc2ccc(Cl)nn2)cc1,i,-54.5,i,i,i
c1ccc2oc(SCc3cn4ccccc4n3)nc2c1,i,i,64,i,i
O=C(c1ccc([N+](=O)[O-])s1)N1CCN(c2ccccc2)CC1,69.5,nt,nt,i,i
O=C(N/N=C\c1ccco1)Nc1cccc(Cl)c1,i,i,69,i,i
Cc1ccc(OCCOc2cccc(Br)c2)c([N+](=O)[O-])n1,i,i,88,i,i
C=C(C)CNC(=O)c1ccc2nc(Cc3ccc(OC)cc3)oc2c1,i,i,i,i,11
Cc1ccc(-c2cc(C(=O)Nc3cnn(C45CC6CC(CC(C6)C4)C5)c3)no2)cc1,i,i,i,i,i
Cc1cc(C)n(-c2ccc(Cl)c(C(=O)Nc3ccc(OC(F)(F)F)cc3)n2)n1,i,nt,nt,i,nt
Cc1ccc(NC(=O)CNC(=O)c2cccs2)cc1S(=O)(=O)Nc1ccc(Cl)cc1,i,i,i,i,nt
O=C(/C=C/c1cn(-c2ccccc2)nc1-c1cccnc1)c1ccco1,i,i,119,i,i
CCCCCC(=O)Nc1cc(S(=O)(=O)N2CCOCC2)ccc1N1CCCCC1,i,i,i,i,i
Cc1ccc(CCNS(=O)(=O)c2ccc3c(c2)N(C)CCO3)cc1,i,i,i,i,i
CC(=O)Nc1ccc(SCC(=O)c2cc(C)n(Cc3cccs3)c2C)cc1,i,-69,i,i,i
COc1cc(OC)c(NC(=O)CCNC(=O)Cn2cnc3ccccc3c2=O)cc1Cl,i,i,51.4,i,i
CCOC(=O)C[C@H]1c2ccc(C(F)(F)F)cc2S(=O)(=O)N1C(C)C,i,i,i,i,i
Cc1c(C(=O)OCC(=O)NCc2ccc3c(c2)OCO3)cccc1[N+](=O)[O-],i,i,59.5,i,i
COc1cc(/C=N/NS(=O)(=O)c2ccc3ccccc3c2)ccc1OCc1ccc(C(=O)O)cc1,i,-74,i,i,i
O=C1CCCC/C1=C/Nc1cccc(C(F)(F)F)c1,i,i,i,i,i
Cc1n[nH]c(C)c1S(=O)(=O)N(CC(=O)N1CCc2ccccc21)c1ccc(C(C)C)cc1,i,i,75.0,i,nt
C/C=C/n1ccnc1CC(O)(c1ccccc1)c1ccc(C)cc1 (stereo not given),i,i,i,i,i
COc1ccccc1NC(=O)CSCc1nc2ccccc2[nH]1,i,nt,nt,i,nt
Cc1ccc(OCc2ccc(-c3ccccc3)cc2)c([N+](=O)[O-])n1,i,i,i,i,i
COc1ccc(Cn2c(SCc3ccc(C)cc3)nc3cc(OC)c(OC)cc3c2=N)cc1Cl,i,i,i,i,i
C=CCNCCOCCOc1ccc(C)cc1Br,56,i,i,i,i
O=C(COC(=O)CNS(=O)(=O)c1cccc(Br)c1)Nc1ccccc1Sc1ccccc1,i,i,i,i,i
SMILES,T cruzi repl,HSF1 inhib,HSF1 activator,Calb FLC,HIF activator
Cc1ccc2nc(-c3ccccc3NC(=O)CCC(=O)O)c(=O)[nH]c2c1,i,-74,i,i,24
O=S(=O)(NCC(c1cccnc1)N1CCN(c2ccc(F)cc2)CC1)c1ccccc1 (stereo not given),59,i,i,i,nt
c1ccc(-c2nn[nH]n2)cc1,i,i,i,i,i
Cc1ccc(/C=C(\C#N)C(=O)NC(C)C)o1,i,i,i,i,i
CC(C)c1nc(SCC(=O)Nc2ccc(C(=O)O)cc2)c2c3c(sc2n1)CCCC3,i,i,i,i,i
COc1cc(/C=N\Nc2nncn2N)ccc1OC(C)=O,i,i,55.8,i,i
CCOc1cc(C)c(Cl)cc1S(=O)(=O)n1ccnc1,72,i,i,i,i
O=C(Nc1ccccc1C(=O)O)c1ccc(CN2C(=O)c3ccccc3C2=O)cc1,i,i,i,i,i
CCOc1ccc(OCCC(=O)OCC(=O)Nc2ccc(N3CCOCC3)cc2)cc1,i,i,i,i,i
N#CCCN(Cc1cccnc1)C(=O)c1sc2cc(F)ccc2c1Cl,i,i,i,i,i
CCOC(=O)Cn1nnnc1C(CC)N(Cc1cc2ccc(C)cc2[nH]c1=O)C1CCCC1 (stereo not given),i,i,69.3,i,i
O=C(O)c1ccc(-c2nc(-c3ccc(Cl)c(Cl)c3)cs2)cc1,i,i,i,89,i
COc1ccc(Cl)cc1C(Nc1cccnc1)c1ccc2cccnc2c1O (stereo not given),72,i,i,102,i
COc1cc(C(C(=O)NC(C)(C)C)N(Cc2ccccc2)C(=O)c2cnccn2)cc(OC)c1OC (stereo not given),i,i,i,i,i
CC(C)c1nnc(SCc2ccc(CSc3nnc(C(C)C)n3N)cc2)n1N,i,i,80,i,i
CC(C)CCN1CCN(Cc2cccn2-c2cccnc2)CC1CCO (stereo not given),i,i,i,i,i
COc1ccc(/C=C/C2=CC(C)(C)NC(=S)N2)cc1OC,i,i,i,i,i
CCOC(=O)c1[nH]c2cc(OC)c(OC)cc2c1NC(=O)CN1CCN(c2ccc(OC)cc2)C(C)C1 (stereo not given),i,i,i,i,i
O=C(/C=C/c1cn(-c2ccccc2)nc1-c1cccnc1)N1CCCC1,i,i,i,i,i
COc1ccc(CCN(Cc2cccs2)S(=O)(=O)c2ccc(S(=O)(=O)N(C)C3CCCCC3)cc2)cc1OC,61.1,i,i,i,i
O=C1C=C(Nc2cccc3cccnc23)c2ccccc2C1=O,i,i,i,101,i
CC1(C)CC2CC(C)(CN2S(=O)(=O)c2ccc(C(=O)Nc3ccc(S(=O)(=O)N4CCOCC4)cc3)cc2)C1 (stereo not given),55,i,i,i,i
CC(=O)NC(c1cccc([N+](=O)[O-])c1)c1ccc2cccnc2c1O (stereo not given),i,i,i,i,231.2
CCOC(=O)Cc1csc(SCC(=O)NC2CCC(C)CC2)n1 (stereo not given),i,i,i,i,i
CC1=C(C(=O)Nc2ccccc2C)C(c2cccs2)NC(=S)N1 (stereo not given),i,-51,i,i,i
SMILES,T cruzi repl,HSF1 inhib,HSF1 activator,Calb FLC,HIF activator
Fc1ccc(-c2cc3nc(-c4ccccc4)cc(N4CCN(CCN5CCOCC5)CC4)n3n2)cc1,55,i,i,i,i
O=C(O)COn1c(-c2ccccc2)nc2ccc([N+](=O)[O-])cc21,i,i,82,i,i
COCCn1c(C)cc(C(=O)CSc2ccc(NC(C)=O)cc2)c1C,i,i,i,i,i
COc1cc(/C=N/NS(=O)(=O)c2ccc(C)cc2)ccc1OCc1cccc(C(=O)O)c1,i,-64,i,i,i
CCc1ccc2[nH]c3nc(N/N=C/c4ccc(O)cc4O)nnc3c2c1,57,i,i,?,i
Cc1cc2c(ncn2C)c(NS(=O)(=O)c2cc(Cl)ccc2Cl)c1C,i,i,140.1,i,i
Cc1cc2nc(CN(C)Cc3c(C(=O)N(C)C)nc4ccc(Cl)cn34)[nH]c2cc1C,i,i,i,i,i
CCNC(=O)c1cc2c(=O)n3cccc(C)c3nc2n(Cc2ccc(C)cc2)c1=N,i,i,i,i,i
Cc1ccccc1/C=N/Nc1nc2ccccc2[nH]1,i,i,228.8,i,i
NC(=O)c1cc(S(=O)(=O)NCCc2ccc(S(N)(=O)=O)cc2)cs1,i,i,i,i,i
COCCOC(=O)c1c(NC(=O)CSc2cccc[n+]2[O-])sc(C(N)=O)c1C,i,i,72,i,i
